Source: ChEMBL document CHEMBL1165899, “Synthesis and antitumor evaluation of novel cyclic arylsulfonylureas: ADME-T and pharmacophore prediction” (2010)

How the values were obtained:
Assay type in all cases: functional
[1] = system: SK-MEL-28; experiment: Growth inhibition of human SK-MEL-28 cells at 10 uM after 48 hrs by sulforhodamine B assay relative to control; conditions: SK-MEL-28, 48 h, read-out: GI
[2] = system: CAKI-1; experiment: Growth inhibition of human Caki1 cells at 10 uM after 48 hrs by sulforhodamine B assay relative to control; conditions: CAKI-1, 48 h, read-out: GI
[3] = system: ACHN; experiment: Growth inhibition of human ACHN cells at 10 uM after 48 hrs by sulforhodamine B assay relative to control; conditions: read-out: GI
[4] = system: 786-0; experiment: Growth inhibition of human 786-0 cells at 10 uM after 48 hrs by sulforhodamine B assay relative to control; conditions: 786-0, 48 h, read-out: GI
[5] = system: SR; experiment: Growth inhibition of human SR cells at 10 uM after 48 hrs by sulforhodamine B assay relative to control; conditions: read-out: GI
[6] = Growth inhibition of human […] cells at 10 uM after 48 hrs by sulforhodamine B assay relative to control; conditions: read-out: GI
[7] = system: PC-3; experiment: Growth inhibition of human PC3 cells at 10 uM after 48 hrs by sulforhodamine B assay relative to control; conditions: PC-3, 48 h, read-out: GI
[8] = system: SK-OV-3; experiment: Growth inhibition of human SKOV3 cells at 10 uM after 48 hrs by sulforhodamine B assay relative to control; conditions: SK-OV-3, 48 h, read-out: GI
[9] = system: OVCAR-8; experiment: Growth inhibition of human OVCAR8 cells at 10 uM after 48 hrs by sulforhodamine B assay relative to control; conditions: OVCAR-8, 48 h, read-out: GI
[10] = system: IGROV-1; experiment: Growth inhibition of human IGROV1 cells at 10 uM after 48 hrs by sulforhodamine B assay relative to control; conditions: IGROV-1, 48 h, read-out: GI
[11] = system: T47D; experiment: Growth inhibition of human T47D cells at 10 uM after 48 hrs by sulforhodamine B assay relative to control; conditions: read-out: GI
Summary of the method: (§1)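 NCI 60-cell-line single-dose screen at 10 µM. Cells were plated at 5000–40,000 cells/well according to doubling time, in medium with 2 mM L-glutamine, and held 24 h at 37 °C, 5% CO₂, 100% humidity before drug. Time-zero plates were TCA-fixed. Exposure was 48 h, then TCA fixation and sulforhodamine B staining for 10 min, acetic acid washes, 10 mM trizma solubilization and A515. % inhibition = 100 − % activity, where 100% is the DMSO-solvent control.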

[12] = system: MDA-MB-435; experiment: Growth inhibition of human MDA-MB-435 cells at 10 uM after 48 hrs by sulforhodamine B assay relative to control; conditions: MDA-MB-435, 48 h, read-out: GI
[13] = system: MDA-MB-231; experiment: Growth inhibition of human MDA-MB-231 cells at 10 uM after 48 hrs by sulforhodamine B assay relative to control; conditions: MDA-MB-231, 48 h, read-out: GI
[14] = Growth inhibition of human Hs 578T cells at 10 uM after 48 hrs by sulforhodamine B assay relative to control; conditions: read-out: GI
[15] = system: BT-549; experiment: Growth inhibition of human BT549 cells at 10 uM after 48 hrs by sulforhodamine B assay relative to control; conditions: BT-549, 48 h, read-out: GI
[16] = system: KM12; experiment: Growth inhibition of human KM12 cells at 10 uM after 48 hrs by sulforhodamine B assay relative to control; conditions: KM12, 48 h, read-out: GI
[17] = system: HT-29; experiment: Growth inhibition of human HT-29 cells at 10 uM after 48 hrs by sulforhodamine B assay relative to control; conditions: HT-29, 48 h, read-out: GI
[18] = system: NCI-H460; experiment: Growth inhibition of human NCI-H460 cells at 10 uM after 48 hrs by sulforhodamine B assay relative to control; conditions: NCI-H460, 48 h, read-out: GI
[19] = system: HOP-92; experiment: Growth inhibition of human HOP92 cells at 10 uM after 48 hrs by sulforhodamine B assay relative to control; conditions: HOP-92, 48 h, read-out: GI
[20] = system: EKVX; experiment: Growth inhibition of human EKVX cells at 10 uM after 48 hrs by sulforhodamine B assay relative to control; conditions: read-out: GI
[21] = system: SF-295; experiment: Growth inhibition of human SF295 cells at 10 uM after 48 hrs by sulforhodamine B assay relative to control; conditions: SF-295, 48 h, read-out: GI
[22] = system: SNB-19; experiment: Growth inhibition of human SNB19 cells at 10 uM after 48 hrs by sulforhodamine B assay relative to control; conditions: SNB-19, 48 h, read-out: GI
[23] = system: SNB-75; experiment: Growth inhibition of human SNB75 cells at 10 uM after 48 hrs by sulforhodamine B assay relative to control; conditions: SNB-75, 48 h, read-out: GI
[24] = system: U-251; experiment: Growth inhibition of human U251 cells at 10 uM after 48 hrs by sulforhodamine B assay relative to control; conditions: U-251, 48 h, read-out: GI; summary of the method: as §1
[25] = system: UACC-62; experiment: Growth inhibition of human UACC62 cells at 10 uM after 48 hrs by sulforhodamine B assay relative to control; conditions: UACC-62, 48 h, read-out: GI; summary of the method: as §1
[26] = system: UACC-257; experiment: Growth inhibition of human UACC257 cells at 10 uM after 48 hrs by sulforhodamine B assay relative to control; conditions: UACC-257, 48 h, read-out: GI; summary of the method: as §1

`CN(C)c1ccc(/C=C2\NC(=O)N(S(=O)(=O)c3ccc(Cl)cc3)C2=O)cc1` showed an inhibition of growth at 10 µM [1] of -4.69%, an inhibition of growth at 10 µM [2] of -5.71% and an inhibition of growth at 10 µM [3] of -5.38%. It also gave an inhibition of growth at 10 µM [4] of -0.44%, an inhibition of growth at 10 µM [5] of 34.7% and an inhibition of growth at 10 µM [6] of -6.72%. For the same molecule, the inhibition of growth at 10 µM [7] was -6.65%, the inhibition of growth at 10 µM [8] was -8.45% and the inhibition of growth at 10 µM [9] was -8.63%. For the same molecule, the inhibition of growth at 10 µM [10] was 97.9%, the inhibition of growth at 10 µM [11] was -9.29% and the inhibition of growth at 10 µM [12] was -4.89%. It also gave an inhibition of growth at 10 µM [13] of -2.18%, an inhibition of growth at 10 µM [14] of 14.1% and an inhibition of growth at 10 µM [15] of 4.63%. It also gave an inhibition of growth at 10 µM [16] of -11.6%, an inhibition of growth at 10 µM [17] of -2.64% and an inhibition of growth at 10 µM [18] of -15.8%. For the same molecule, the inhibition of growth at 10 µM [19] was 11.2%, the inhibition of growth at 10 µM [20] was 14.7% and the inhibition of growth at 10 µM [21] was -8.92%. For the same molecule, the inhibition of growth at 10 µM [22] was -6.78%, the inhibition of growth at 10 µM [23] was -5.55% and the inhibition of growth at 10 µM [24] was -0.69%. It also gave an inhibition of growth at 10 µM [25] of 3.93% and an inhibition of growth at 10 µM [26] of -1.01%.
